Drawing on ChEMBL document CHEMBL1140715, “Structure-activity relationships of novel iron chelators for the treatment of iron overload disease: the methyl pyrazinylketone isonicotinoyl hydrazone series” (J Med Chem, 2008), this text covers Activity, IC50 and logP for 27 compounds.

Bounds are passed on as bounds.

System in one series: not listed separately
Briefly: Induction of intracellular iron mobilization in human […] cells relative to control. Type of series: functional. Set-up: concentration or dose not given beside the values.
Conditions: not given
The method, boiled down: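 SK-N-MC cells prelabeled with 59Fe-Tf (0.75 µM) for 3 h at 37 °C, washed four times with ice-cold PBS, then incubated with chelator (50 µM) for 3 h at 37 °C. Released 59Fe in medium and cell pellet counted by γ-scintillation. Mean ± SD, three experiments, triplicate determinations.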
Regarding `C/C(=N\NC(=O)c1ccc(C(F)(F)F)cc1)c1cnccn1`, the Activity is listed as 31%.
Still for that read-out and setting: the same measure for `C/C(=N\NC(=O)c1ccc(O)cc1)c1cnccn1`: 39%.
`C/C(=N\NC(=O)c1ccc(N)cc1)c1cnccn1` displayed an Activity of 34%.
On to `C/C(=N\NC(=O)c1ccc(Br)cc1)c1cnccn1`, for which the Activity was 31%.
`C/C(=N\NC(=O)c1ccc([N+](=O)[O-])cc1)c1cnccn1`: the Activity is on record as 31%.
Take `O=C(N/N=C/c1c(O)ccc2ccccc12)c1ccncc1`: the Activity amounted to 44%.
`C/C(=N\NC(=O)c1cccc(Br)c1)c1cnccn1` returned an Activity of 31%.
`CC(=O)N(O)CCCCCNC(=O)CCC(=O)N(O)CCCCCNC(=O)CCC(=O)N(O)CCCCCN` [DEFEROXAMINE] gave an Activity of 16%.
The same measure, in the same setting: with `C/C(=N\NC(=O)c1ccccc1)c1cnccn1` [METHYL PYRAZINYLKETONE BENZOYL HYDRAZONE] the figure was 31%; with `C/C(=N\NC(=O)c1ccncc1)c1cnccn1` [METHYL PYRAZINYLKETONE ISONICOTINOYL HYDRAZONE], 31%; with `C/C(=N\NC(=O)c1cccs1)c1cnccn1` [METHYL PYRAZINYLKETONE THIOPHENECARBOXYL HYDRAZONE], 31%.
With `Cc1ncc(CO)c(/C=N/NC(=O)c2ccncc2)c1O` [PYRIDOXAL ISONICOTINOYL HYDRAZONE], the Activity was determined as 40%.

System in the next series: not listed separately
Briefly: Antiproliferative activity against human […] cells by MTT assay. Type of series: cell-based.
Conditions: not given
A digest of the protocol:
(§1)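 MTT assay of cell proliferation; MTT colour formation directly proportional to viable cell number counted by Trypan blue staining. IC50 reported as mean ± SD of three experiments.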
In general terms: Formazan colour is commonly taken as a measure of viable cells.
One may read the IC50 as the concentration that inhibits the measured activity by half. Compound `O=C(NN=C(c1ccccn1)c1ccccn1)c1ccccc1` showed an IC50 of 3.04 µM.
`C/C(=N\NC(=O)c1ccc(C(F)(F)F)cc1)c1cnccn1` came in with an IC50 of 1.16 µM.
The compound `O=C(N/N=C/c1ccccn1)c1ccccc1` displayed an IC50 of 19.2 µM.
The same measure, in the same setting: the same measure for `O=C(N/N=C/c1ccccn1)c1ccc(O)cc1`: more than 80 µM.
`Nc1ccc(C(=O)N/N=C/c2ccccn2)cc1` returned an IC50 of more than 80 µM.
On the same count and under the same terms, with `C/C(=N\NC(=O)c1ccc(O)cc1)c1cnccn1` the figure was 16.8 µM.
`C/C(=N\NC(=O)c1ccc(N)cc1)c1cnccn1` came in with an IC50 of 58.8 µM.
`C/C(=N\NC(=O)c1ccc(Br)cc1)c1cnccn1` came in with an IC50 of 1.22 µM.
`C/C(=N\NC(=O)c1ccc([N+](=O)[O-])cc1)c1cnccn1` gave an IC50 of 1.39 µM.
Same read-out and setting: with `O=C(NN=C(c1ccccn1)c1ccccn1)c1cccc(Br)c1` the figure was 0.24 µM; with `O=C(NN=C(c1ccccn1)c1ccccn1)c1ccc([N+](=O)[O-])cc1`, 0.26 µM; with `O=C(NN=C(c1ccccn1)c1ccccn1)c1ccc(C(F)(F)F)cc1`, 0.24 µM.
`O=C(N/N=C/c1ccccn1)c1ccc([N+](=O)[O-])cc1` had an IC50 of 35.5 µM.
Same read-out and setting: with `O=C(N/N=C/c1ccccn1)c1cccs1` the figure was 22.7 µM; with `CN(C)C(=S)NN=C(c1ccccn1)c1ccccn1`, 0.001 µM.
Compound `O=C(N/N=C/c1c(O)ccc2ccccc12)c1ccncc1` came in with an IC50 of 0.83 µM.
Turning to `C/C(=N\NC(=O)c1cccc(Br)c1)c1cnccn1`, the IC50 is 1.15 µM.
The compound `O=C(NN=C(c1ccccn1)c1ccccn1)c1ccc(Br)cc1` yielded an IC50 of 0.3 µM.
In turn, `O=C(N/N=C/c1ccccn1)c1ccc(Br)cc1` came in with an IC50 of 17.7 µM.
With `O=C(N/N=C/c1ccccn1)c1ccc(C(F)(F)F)cc1`, the IC50 stood at 22.4 µM.
The compound `O=C(N/N=C/c1ccccn1)c1ccncc1` showed an IC50 of more than 80 µM.
Regarding `CC(=O)N(O)CCCCCNC(=O)CCC(=O)N(O)CCCCCNC(=O)CCC(=O)N(O)CCCCCN` [DEFEROXAMINE], the concentration for half-maximal inhibition (IC50) is 12.1 µM.
Consider `C/C(=N\NC(=O)c1ccccc1)c1cnccn1` [METHYL PYRAZINYLKETONE BENZOYL HYDRAZONE], for which inhibition was half-maximal at 3.62 µM (IC50).
The same measure, in the same setting: the same measure for `C/C(=N\NC(=O)c1ccncc1)c1cnccn1` [METHYL PYRAZINYLKETONE ISONICOTINOYL HYDRAZONE]: 5.79 µM; for `C/C(=N\NC(=O)c1cccs1)c1cnccn1` [METHYL PYRAZINYLKETONE THIOPHENECARBOXYL HYDRAZONE]: 2.13 µM; for `NC(=S)N/N=C/c1ncccc1N` [TRIAPINE]: 0.66 µM.

A further series concerns MRC5. Briefly: Antiproliferative activity against human MRC5 cells by MTT assay.
Conditions: not given
It is filed as cell-based. A digest of the protocol:
as §1
In the case of `C/C(=N\NC(=O)c1ccc(C(F)(F)F)cc1)c1cnccn1`, the IC50 is 2.09 µM.
With `C/C(=N\NC(=O)c1ccc(O)cc1)c1cnccn1`, the IC50 is more than 80 µM.
Same read-out and setting: the same measure for `C/C(=N\NC(=O)c1ccc(N)cc1)c1cnccn1`: more than 80 µM; for `C/C(=N\NC(=O)c1ccc(Br)cc1)c1cnccn1`: 2.94 µM.
The compound `C/C(=N\NC(=O)c1ccc([N+](=O)[O-])cc1)c1cnccn1` yielded an IC50 of 2.87 µM.
In turn, `C/C(=N\NC(=O)c1cccc(Br)c1)c1cnccn1` had an IC50 of 3.12 µM.
As for `C/C(=N\NC(=O)c1ccccc1)c1cnccn1` [METHYL PYRAZINYLKETONE BENZOYL HYDRAZONE], the IC50 worked out at 7.04 µM.
For the compound `C/C(=N\NC(=O)c1ccncc1)c1cnccn1` [METHYL PYRAZINYLKETONE ISONICOTINOYL HYDRAZONE], the midpoint of inhibition, the IC50, lay at 25.2 µM.
`C/C(=N\NC(=O)c1cccs1)c1cnccn1` [METHYL PYRAZINYLKETONE THIOPHENECARBOXYL HYDRAZONE]: the IC50 is 5.54 µM.

System in a further series: not listed separately
Briefly: Partition coefficient, log P of the compound. It is filed as physicochemical. The conditions noted are these: octanol/water. A digest of the protocol:
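Octanol–water partition coefficient measured spectrophotometrically.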
Usually logP stands for a log measure of how a compound divides between an organic and an aqueous phase. Consider `C/C(=N\NC(=O)c1ccc(C(F)(F)F)cc1)c1cnccn1`, for which the logP was found to be 2.
`C/C(=N\NC(=O)c1ccc(O)cc1)c1cnccn1` registered a logP of 1.9.
`C/C(=N\NC(=O)c1ccc(N)cc1)c1cnccn1`: the logP was found to be 1.3.
`C/C(=N\NC(=O)c1ccc(Br)cc1)c1cnccn1`: the logP is 2.9.
Consider `C/C(=N\NC(=O)c1ccc([N+](=O)[O-])cc1)c1cnccn1`, for which the logP came to 2.1.
The same measure, in the same setting: with `C/C(=N\NC(=O)c1cccc(Br)c1)c1cnccn1` the figure was 2.9.
Same read-out and setting: the same measure for `C/C(=N\NC(=O)c1ccccc1)c1cnccn1` [METHYL PYRAZINYLKETONE BENZOYL HYDRAZONE]: 1.9.
The same measure, in the same setting: the same measure for `C/C(=N\NC(=O)c1ccncc1)c1cnccn1` [METHYL PYRAZINYLKETONE ISONICOTINOYL HYDRAZONE]: 1.2; for `C/C(=N\NC(=O)c1cccs1)c1cnccn1` [METHYL PYRAZINYLKETONE THIOPHENECARBOXYL HYDRAZONE]: 2.6.
